S1P3 agonist = human S1P3 receptor agonists, primary screen, cell-based, primary and confirmation, NFAT-BLA reporter; Sphingosine 1-phosphate receptor 3 (Homo sapiens), Q99500; S1P3 NFAT-BLA reporter cells, agonism, FRET ratio; relative to 1 µM S1P, basal subtracted; activation, % at 4.5 µM; 60,000 tested, 0.1% active;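 active means activation above the screen-wide mean plus 3 SD, cut at about 4.5% in these data, passing the limit was not always enough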
Target sequence (Q99500 whole entry, looked up): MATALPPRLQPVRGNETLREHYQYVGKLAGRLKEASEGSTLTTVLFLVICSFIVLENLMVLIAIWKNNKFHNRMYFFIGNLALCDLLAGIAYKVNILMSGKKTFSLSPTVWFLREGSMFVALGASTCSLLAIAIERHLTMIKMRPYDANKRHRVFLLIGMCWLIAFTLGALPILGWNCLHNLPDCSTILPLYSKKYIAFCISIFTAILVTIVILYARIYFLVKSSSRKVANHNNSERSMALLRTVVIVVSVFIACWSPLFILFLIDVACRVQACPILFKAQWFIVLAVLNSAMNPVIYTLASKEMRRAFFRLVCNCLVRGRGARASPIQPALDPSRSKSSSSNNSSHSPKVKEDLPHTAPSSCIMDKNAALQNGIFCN
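Benchmarks: high control 1 µM S1P / System: stable CHO line with human S1P3, Gα16, NFAT-BLA reporter / Dosing: single compound concentration, 4.5 µM final / Timing: 4 h compound at 37 °C, 2 h substrate at RT / Measured by: FRET β-lactamase substrate fluorescence, excitation 405 nm, 460/535 nm emission ratio, background-subtracted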
5HT1E antag = 5-HT1E receptor antagonists, primary screen, cell-based, HTS; inhibition, % at 6 µM; 65,000 tested, 0.99% active; 5-hydroxytryptamine receptor 1E (Homo sapiens), P28566; CHO 5-HT1E Ga15 NFAT-bla reporter, FRET, antagonist;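 active means inhibition above a set limit, the mean inhibition across every tested compound plus 3 SD, cut at about 29% in these data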;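 further: signal is the 460 over 535 nm emission ratio of beta-lactamase substrate; 0% = agonist plus DMSO wells and 100% = wells without agonist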
5-HT1A blocker = human 5-HT1a receptor antagonists, primary screen, cell-based, CHO, Ga15 NFAT-bla reporter. inhibition, % at 10 µM. CHO 5-HT1a Ga15 NFAT-bla reporter, antagonist mode. 62,000 tested, 0.68% active. 5-hydroxytryptamine receptor 1A (Homo sapiens), P08908;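 active means inhibition above the mean of all tested compounds plus 3 SD, cut at about 43% in these data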;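 further: receptor stimulated by 5-CT agonist at 100 nM near EC80; beta-lactamase reporter measured by ratiometric fluorescence of a cleavable substrate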
HTR1A agonist = human 5-HT1a receptor agonists, primary screen, cell-based, CHO, Ga15 NFAT-bla reporter; 65,000 tested, 0.56% active; activation, % at 10 µM; CHO 5-HT1a Ga15 NFAT-bla reporter, FRET ratio; 0% basal, 100% maximal reference agonist; 5-hydroxytryptamine receptor 1A (Homo sapiens), P08908;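 active means activation above the screen-wide mean activation plus 3 SD, cut at about 19% in these data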;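 further: 0% = DMSO wells and 100% = 5-CT at EC100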
S1P1 ag pot = S1P1 agonists and agonism potentiators, primary screen, cell-based, primary and confirmation screens, CRE-bla reporter; activation, % at 9.5 µM; S1P1 CRE-bla cells, forskolin, beta-lactamase FRET, potentiator mode; S1P1 agonist co-added at EC20, 2 nM; 100% = saturating reference agonist, 0% = basal; AID 449, 2006; 56,000 tested, 0.57% active; Sphingosine 1-phosphate receptor 1 (Homo sapiens), P21453;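 active means activation above a cutoff set at the mean activation of all tested compounds plus 3 SD, cut at about 54% in these data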;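 further: forskolin at 4 µM as EC80 and the EC20 agonist is SEW2871; 100% = SEW2871 at its EC100 plus forskolin at EC80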
HTR1E agonist = 5-HT1E receptor agonists, primary screen, cell-based, HTS | 65,000 tested, 0.69% active | activation, % at 6 µM | AID 574, 2007 | CHO 5-HT1E Ga15 NFAT-bla reporter, FRET; 0% DMSO wells, 100% control agonist wells;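 active means activation above a set limit, the screen-wide mean activation plus 3 SD, cut at about 8.5% in these data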;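 further: 100% = positive control agonist at 1 µM giving full maximal response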
The depositor's hits bear a star; x = no result given. Compounds with a hit are over-represented: about 3% of the library has one in this group of screens.

SMILES	S1P3 agonist	5HT1E antag	5-HT1A blocker	HTR1A agonist	S1P1 ag pot	HTR1E agonist
CCOP(=O)(C#CC(C)(C)C)C1(O)CCCCC1 (configuration not stated)	0	-14	9	2	0	0
CCCCC12CNCC(C)(CNC1)C2=O	0	-7	-12	86*	-12	0
CC(C)[C@@]1(NC(=O)[C@@H]2C[C@@H]3c4cccc5[nH]cc(c45)C[C@H]3N(C)C2)O[C@@]2(O)[C@@H]3CCCN3C(=O)[C@H](Cc3ccccc3)N2C1=O	0	-12	x	96*	-46	2
COc1ccc(CCn2c(O)c(C=NCCCO)c(=O)[nH]c2=O)cc1OC	0	3	-4	-4	-12	1
Oc1ccc(C2NCc3ccccc3-n3cccc32)cc1Cl (configuration not stated)	0	6	-7	2	94*	1
CCCNC(=O)c1c(N)n(Cc2ccc3c(c2)OCO3)c2nc3ccccc3nc12	18	-2	-8	36*	-46	6
Clc1ccc2c(N3CCNCC3)ccnc2c1	0	9	11	-2	6	12*
CCCC1=C(C(=O)OCC)C2(C(=O)Nc3ccccc32)C(C#N)=C(N)O1 (configuration not stated)	-1	-16	-12	0	2	1
CCOC(=O)[C@@]1(C#N)[C@@H]2C=CC(C(N)=O)=CN2[C@@H](C(N)=O)[C@@H]1c1cccc(Cl)c1	-6	9	x	0	8	-1
COc1cccc(OC)c1C1=NCC(=O)Nc2c1oc1ccc(Br)cc21	-1	80*	71*	-2	4	-1
Cc1n[nH]c(C)c1CCN	0	6	7	-2	-1	-1
CC(C)[C@@]1(NC(=O)[C@@H]2C=C3c4cccc5[nH]cc(c45)C[C@H]3N(C)C2)O[C@@]2(O)[C@@H]3CCCN3C(=O)[C@H](Cc3ccccc3)N2C1=O	-2	7	x	113*	7	9.1*
CCOC(=O)c1cc2c(cn1)[nH]c1ccccc12	-4	32*	x	2	11	-1
Cn1c(O)c(C=NCCCN2CCCC2=O)c(=O)n(C)c1=O	-1	1	-14	0	-4	0
COc1cccc(N2CCN(Cc3ccc(Cl)cc3)CC2)c1	-1	0	-5	-1	-19	8
COc1ccc(C2NCc3ccc4c(c3-n3cccc32)OCO4)cc1O (configuration not stated)	-1	31*	65*	-1	9	0
Cc1ccccc1C1=NCC(=O)N(CC(=O)NCc2ccco2)c2sc3c(c21)CCCC3	1	-6	10	2	6	1
CCOC(=O)C1CCN(/C=C2/C(=O)NC(=O)N(Cc3ccco3)C2=O)CC1	-2	2	0	-2	-33	0
O=C1C2CCCN2C(c2ccccc2)N1c1ccccn1 (configuration not stated)	0	-3	-9	1	-8	0

Compound activity as filed in PubChem.
